Measured values as given in ChEMBL document CHEMBL3797198, “Discovery of pyrazinone based compounds that potently inhibit the drug-resistant enzyme variant R155K of the hepatitis C virus NS3 protease” (Bioorg Med Chem, 2016).

Key:
Hepatitis C virus = test: Antiviral activity against HCV infected in human HuH7 cells by cell based replicon assay; assay type: functional, organism-based, Hepacivirus hominis; details: Huh-7
Outline: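 HCV replicon cell assay; EC50 given as the mean of two experiments.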

[1] = Cytotoxicity against human HuH7 cells; assay type: cell-based, Huh-7
[2] = Inhibition of wild-type full-length HCV genotype 1a NS3 protease using Ac-DED(Edans)EEAbu-psi-[COO]ASK(Dabcyl)-NH2 as substrate by FRET assay; set-up: species or system Hepatitis C virus subtype 1a
Outline: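 Full-length HCV NS3 (protease-helicase/NTPase), genotype 1a wild type, FRET protease assay. 1 nM enzyme preincubated 10 min at 30 °C in 50 mM HEPES pH 7.5 with 10 mM DTT. Inhibition taken from measured initial velocities, corrected for each compound's auto-fluorescence. That correction used the ratio of fluorescence with and without compound, measured at every tested concentration.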

| SMILES | EC50 (Hepatitis C virus) [nM] | CC50 [1] [nM] | Ki [2] [nM] |
| --- | --- | --- | --- |
| CC(C)(C)OC(=O)N[C@H]1CCCCC/C=C\[C@@H]2C[C@@]2(C(=O)NS(=O)(=O)C2CC2)NC(=O)[C@@H]2C[C@@H](OC(=O)N3Cc4cccc(F)c4C3)CN2C1=O [DANOPREVIR] | 11 | > 1000 | – |
| CC(C)(C)NC(=O)Nc1nc(Cl)c(CCC2CCCCC2)n(CC(=O)Nc2cc(C(=O)NS(=O)(=O)c3ccc(C(F)(F)F)cc3)cc(C(F)(F)F)c2)c1=O | – | – | 100 |
| CC(C)(C)NC(=O)Nc1nc(Cl)c(Cc2cccc3ccccc23)n(CC(=O)Nc2ccccc2S(=O)(=O)NC(=O)c2ccc(C(F)(F)F)cc2)c1=O | – | – | 180 |
| CC(C)(C)NC(=O)Nc1nc(Cl)c(CCC2CCCCC2)n(CC(=O)Nc2ccccc2C(=O)NS(=O)(=O)c2cccc(C(F)(F)F)c2)c1=O | – | – | 230 |
| CN(C(=O)c1ccccc1NC(=O)Cn1c(CCC2CCCCC2)c(Cl)nc(NC(=O)NC(C)(C)C)c1=O)S(=O)(=O)c1ccc(C(F)(F)F)cc1 | – | – | 260 |
| CC(C)(C)NC(=O)Nc1nc(Cl)c(CCC2CCCCC2)n(CC(=O)Nc2ccccc2C(=O)NS(=O)(=O)c2ccccc2C(F)(F)F)c1=O | – | – | 130 |
| CC(C)(C)NC(=O)Nc1nc(Cl)c(CCC2CCCCC2)n(CC(=O)Nc2cccc(C(=O)NS(=O)(=O)c3ccc(C(F)(F)F)cc3)c2)c1=O | – | – | 170 |
| CC(C)(C)NC(=O)Nc1nc(Cl)c(CCC2CCCCC2)n(CC(=O)Nc2cc(-c3cncnc3)ccc2C(=O)NS(=O)(=O)c2ccc(C(F)(F)F)cc2)c1=O | – | – | 120 |
| CC(C)(C)NC(=O)Nc1nc(Cl)c(CCC2CCCCC2)n(CC(=O)Nc2ccc(C(=O)NS(=O)(=O)c3ccc(C(F)(F)F)cc3)cc2)c1=O | – | – | 260 |
| CCCC(NC(=O)[C@@H]1[C@H]2CCC[C@H]2CN1C(=O)[C@@H](NC(=O)[C@@H](NC(=O)c1cnccn1)C1CCCCC1)C(C)(C)C)C(=O)C(=O)NC1CC1 (some centres undefined) | 650 | > 1000 | 15 |
| COC(=O)c1ccccc1NC(=O)Cn1c(CCC2CCCCC2)c(Cl)nc(NC(=O)NC(C)(C)C)c1=O | 22000 | > 100000 | 120 |
| CC[C@H](C)[C@H](NC(=O)[C@H](CC(C)C)NC(=O)C(CC(C(=O)O)C(=O)O)NC(=O)[C@H](CC(=O)O)NC(C)=O)C(=O)N[C@@H](CC1CCCCC1)C(=O)N[C@@H](CS)C(=O)O (single isomer, unassigned) | – | – | 91 |
| CC(C)(C)NC(=O)Nc1nc(Cl)c(CCC2CCCCC2)n(CC(=O)Nc2ccccc2C(=O)O)c1=O | 49000 | > 100000 | 120 |
| CC(C)(C)NC(=O)Nc1nc(Cl)c(CCC2CCCCC2)n(CC(=O)Nc2cc(Br)ccc2C(=O)NS(=O)(=O)c2ccc(C(F)(F)F)cc2)c1=O | – | – | 150 |
| CC(C)(C)NC(=O)Nc1nc(Cl)c(CCC2CCCCC2)n(CC(=O)NC2(C(=O)NS(=O)(=O)c3ccc(C(F)(F)F)cc3)CC(OCc3ccccc3)C2)c1=O (centres undefined) | – | – | 70 |
| CC(C)(C)NC(=O)Nc1nc(Cl)c(Cc2ccccc2)n(CC(=O)O)c1=O | – | – | > 10000 |
| CC(C)(C)NC(=O)Nc1nc(Cl)c(Cc2cccc3ccccc23)n(CC(=O)Nc2cccc(S(=O)(=O)NC(=O)c3ccc(C(F)(F)F)cc3)c2)c1=O | – | – | 190 |
| C=Cc1ccc(C(=O)NS(=O)(=O)c2ccc(C(F)(F)F)cc2)c(NC(=O)Cn2c(CCC3CCCCC3)c(Cl)nc(NC(=O)NC(C)(C)C)c2=O)c1 | – | – | 120 |
| CC(C)(C)NC(=O)Nc1nc(Cl)c(Cc2ccccc2)n(CC(=O)NC2(C(=O)NS(=O)(=O)c3ccc(C(F)(F)F)cc3)CC(OCc3ccccc3)C2)c1=O (centres undefined) | – | – | 150 |
| CC(C)(C)NC(=O)Nc1nc(Cl)c(CCc2ccccc2)n(CC(=O)Nc2ccccc2S(=O)(=O)NC(=O)c2ccc(C(F)(F)F)cc2)c1=O | – | – | 170 |
| Cc1ccc(S(=O)(=O)NC(=O)c2ccccc2NC(=O)Cn2c(CCC3CCCCC3)c(Cl)nc(NC(=O)NC(C)(C)C)c2=O)cc1 | – | – | 120 |
| CC(C)(C)NC(=O)Nc1nc(Cl)c(CCC2CCCCC2)n(CC(=O)Nc2ccc(CC(=O)NS(=O)(=O)c3ccc(C(F)(F)F)cc3)cc2)c1=O | – | – | 140 |
| CC(C)(C)NC(=O)Nc1ncc(Cc2ccccc2)n(CC(=O)NC2(C(=O)NS(=O)(=O)c3ccc(C(F)(F)F)cc3)CC(O)C2)c1=O (centres undefined) | – | – | 450 |
| CC(C)(C)NC(=O)Nc1nc(Cl)c(CCC2CCCCC2)n(CC(=O)Nc2cc(F)ccc2C(=O)NS(=O)(=O)c2ccc(C(F)(F)F)cc2)c1=O | 7300 | 38000 | 110 |
| CC(C)(C)NC(=O)Nc1nc(Cl)c(Cc2cccc3ccccc23)n(CC(=O)Nc2ccc(S(=O)(=O)NC(=O)c3ccc(C(F)(F)F)cc3)cc2)c1=O | – | – | 170 |
